Experiment [1] deals with T1, Prostaglandin D2 receptor 2 (Homo sapiens, UniProt Q9Y5Y4).
T1 sequence (Q9Y5Y4 whole entry): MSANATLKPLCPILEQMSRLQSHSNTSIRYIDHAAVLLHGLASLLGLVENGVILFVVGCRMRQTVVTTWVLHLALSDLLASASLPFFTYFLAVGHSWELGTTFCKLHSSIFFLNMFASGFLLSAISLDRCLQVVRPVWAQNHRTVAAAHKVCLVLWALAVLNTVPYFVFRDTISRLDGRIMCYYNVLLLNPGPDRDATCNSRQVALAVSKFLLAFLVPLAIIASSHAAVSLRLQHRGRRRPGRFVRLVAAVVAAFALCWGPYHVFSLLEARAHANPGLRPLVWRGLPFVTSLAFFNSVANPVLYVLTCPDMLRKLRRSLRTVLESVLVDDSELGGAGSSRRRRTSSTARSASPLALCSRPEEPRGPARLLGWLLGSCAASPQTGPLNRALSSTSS
As to the kind of experiment: Displacement of 3H-PGD2 from human CRTH2 receptor expressed in CHO cells. In kind it is cell-based. The method, boiled down: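 Radioligand binding with ³H-PGD₂ on CHO cells stably transfected with human CRTH2. IC50 taken from full 10-point, half-log concentration–response curves, as means of at least two independent experiments.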
Background: Displacement assays read how much labelled ligand stays bound in the presence of the test substance.

Experiment [2] concerns the target T1, Prostaglandin D2 receptor 2. As to the kind of experiment: Antagonist activity at human CRTH2 receptor expressed in human KB8 cells assessed as inhibition of PGD2-induced increase in intracellular Ca2+ concentration. Format: functional, cell-based. The method, boiled down: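 Cells then washed and resuspended in HBSS with 10 mM HEPES pH 7.3 and 1 mM CaCl2 at 2 × 10⁵ cells/100 µl. PGD2-driven Ca²⁺ flux measured.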

Experiment [3] concerns the target T2, Prostaglandin G/H synthase 2 (Homo sapiens, UniProt P35354).
T2 sequence (P35354 whole entry): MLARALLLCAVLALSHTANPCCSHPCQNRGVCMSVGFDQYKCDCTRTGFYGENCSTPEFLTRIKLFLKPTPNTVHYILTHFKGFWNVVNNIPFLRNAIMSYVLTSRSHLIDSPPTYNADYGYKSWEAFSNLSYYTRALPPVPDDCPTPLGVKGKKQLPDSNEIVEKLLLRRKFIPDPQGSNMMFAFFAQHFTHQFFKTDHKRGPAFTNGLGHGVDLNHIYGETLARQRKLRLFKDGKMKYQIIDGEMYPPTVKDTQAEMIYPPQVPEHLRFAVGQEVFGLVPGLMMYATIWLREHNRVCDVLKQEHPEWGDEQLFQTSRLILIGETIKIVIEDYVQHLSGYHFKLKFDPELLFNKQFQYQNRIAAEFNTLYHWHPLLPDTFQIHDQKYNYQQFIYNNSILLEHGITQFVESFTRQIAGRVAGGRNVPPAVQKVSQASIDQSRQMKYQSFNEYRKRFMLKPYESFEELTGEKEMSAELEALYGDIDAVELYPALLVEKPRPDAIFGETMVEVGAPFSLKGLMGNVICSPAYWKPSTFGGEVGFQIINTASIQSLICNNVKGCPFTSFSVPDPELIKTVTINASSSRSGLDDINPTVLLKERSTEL
Kind of experiment: Inhibition of COX-2. The gist of the method:
(§1)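 Enzyme inhibition assays for COX-1 and COX-2 run by a contract profiling service following the provider's procedures.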

Experiment [4] addresses Prostaglandin G/H synthase 1 (Homo sapiens, UniProt P23219). As to the kind of experiment: Inhibition of COX-1. The method, boiled down:
as §1

In experiment [5] the target is T3, Prostaglandin D2 receptor (Homo sapiens, UniProt Q13258).
T3 sequence (Q13258 whole entry): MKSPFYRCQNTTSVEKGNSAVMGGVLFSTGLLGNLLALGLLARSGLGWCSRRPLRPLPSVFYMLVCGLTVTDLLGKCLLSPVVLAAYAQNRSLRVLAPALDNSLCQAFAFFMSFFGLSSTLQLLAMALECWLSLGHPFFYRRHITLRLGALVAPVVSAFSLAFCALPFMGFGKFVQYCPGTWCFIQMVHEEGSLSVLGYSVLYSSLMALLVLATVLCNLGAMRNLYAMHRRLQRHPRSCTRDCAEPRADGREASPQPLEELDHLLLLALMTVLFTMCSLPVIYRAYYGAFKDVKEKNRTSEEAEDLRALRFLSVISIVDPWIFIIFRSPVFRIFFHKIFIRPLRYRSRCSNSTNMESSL
As to the kind of experiment: Inhibition of DP1 prostanoid receptor. The gist of the method: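 DP1 binding assay run by a contract profiling service following the provider's procedures.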

Bounds are passed on as bounds.

Prostaglandin G/H synthase 1, sequence (P23219 whole entry): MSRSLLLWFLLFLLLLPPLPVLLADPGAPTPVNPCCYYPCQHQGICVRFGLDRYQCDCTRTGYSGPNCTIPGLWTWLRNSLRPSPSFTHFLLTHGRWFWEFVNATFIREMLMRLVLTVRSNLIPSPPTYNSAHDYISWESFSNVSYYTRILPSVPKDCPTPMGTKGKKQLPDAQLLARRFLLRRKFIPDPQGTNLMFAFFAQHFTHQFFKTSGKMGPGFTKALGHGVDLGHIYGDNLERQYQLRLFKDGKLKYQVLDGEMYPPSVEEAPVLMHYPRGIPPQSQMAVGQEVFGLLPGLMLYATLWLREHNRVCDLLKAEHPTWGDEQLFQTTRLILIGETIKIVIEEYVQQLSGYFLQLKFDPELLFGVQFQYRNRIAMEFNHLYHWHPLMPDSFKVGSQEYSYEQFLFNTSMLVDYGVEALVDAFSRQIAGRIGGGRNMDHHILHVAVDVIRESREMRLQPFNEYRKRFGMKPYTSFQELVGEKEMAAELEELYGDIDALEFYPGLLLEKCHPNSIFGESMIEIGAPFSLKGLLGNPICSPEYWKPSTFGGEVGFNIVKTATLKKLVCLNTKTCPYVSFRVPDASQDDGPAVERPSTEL

What is called IC50 is the concentration needed to halve the response being measured. In turn, `CC(=O)Nc1ccc(C(=O)c2ncc(CC(=O)O)c3ccccc23)cc1` showed an IC50 in experiment [1] of 0.33 µM.
Take `O=C(O)Cc1cnc(C(=O)c2ccc(NC(=O)c3ccccc3)cc2)c2ccccc12`: the IC50 in experiment [2] came to 0.042 µM; in experiment [1] it was 0.0079 µM.
As to `O=C(O)Cc1cnc(C(=O)c2ccc(NC(=O)C3CCCCC3)cc2)c2ccccc12`, the IC50 in experiment [1] amounted to 0.014 µM.
`O=C(O)Cc1cnc(C(=O)c2ccc(NC(=O)c3ccc4ccccc4c3)cc2)c2ccccc12` had an IC50 in experiment [1] of 0.004 µM.
In the case of `O=C(O)Cc1cnc(C(=O)c2ccc(NC(=O)c3cc4ccccc4[nH]3)cc2)c2ccccc12`, the IC50 in experiment [1] is 0.0032 µM.
For `O=C(O)Cc1cnc(C(=O)c2ccc(NC(=O)c3ccncc3)cc2)c2ccccc12`, in experiment [1], the half-maximal inhibitory concentration (IC50) worked out at 0.083 µM.
As for `O=C(O)Cc1cnc(C(=O)c2ccc(NC(=O)c3ncccn3)cc2)c2ccccc12`, the IC50 in experiment [2] worked out at 0.55 µM; in experiment [1], 0.29 µM.
In experiment [1], `O=C(O)Cc1cnc(C(=O)c2ccc(NC(=O)c3cccc(Cl)c3)cc2)c2ccccc12` came in with an IC50 of 0.0032 µM.
Turning to `O=C(O)Cc1cnc(C(=O)c2ccc(NC(=O)c3ccc(Cl)cc3)cc2)c2ccccc12`, in experiment [1], the IC50 was 0.0034 µM.
Same read-out and setting: under `O=C(O)Cc1cnc(C(=O)c2ccc(NC(=O)c3ccccc3Cl)cc2)c2ccccc12` stands 0.045 µM.
`O=C(O)Cc1cnc(C(=O)c2ccc(NC(=O)c3ccc(C(F)(F)F)cc3)cc2)c2ccccc12`: the IC50 in experiment [2] amounted to 0.015 µM; in experiment [1], 0.0049 µM.
For the compound `COc1ccc(C(=O)Nc2ccc(C(=O)c3ncc(CC(=O)O)c4ccccc34)cc2)cc1`, in experiment [1], the IC50 was 0.0073 µM.
For `O=C(O)Cc1cnc(C(=O)c2ccc(NC(=O)c3ccc(Cl)c(Cl)c3)cc2)c2ccccc12`, the IC50 in experiment [3] was more than 10 µM; in experiment [4], more than 10 µM; in experiment [1], 0.019 µM; in experiment [5], more than 1 µM.
As for `O=C(O)Cc1cnc(C(=O)c2ccc(NC(=O)CCc3ccc(Cl)c(Cl)c3)cc2)c2ccccc12`, the IC50 in experiment [1] came to 0.013 µM.
For `O=C(O)Cc1cnc(C(=O)c2ccc(NC(=O)/C=C/c3ccc(Cl)c(Cl)c3)cc2)c2ccccc12`, the values for the IC50 in experiment [2] and in experiment [1] were 0.017 µM and 0.004 µM, respectively.
Consider `CN(C(=O)c1ccc(Cl)c(Cl)c1)c1ccc(C(=O)c2ncc(CC(=O)O)c3ccccc23)cc1`, for which the IC50 in experiment [1] was 0.21 µM.
On to `O=C(O)Cc1cnc(C(=O)c2ccc(NCc3ccc(Cl)c(Cl)c3)cc2)c2ccccc12`, for which, in experiment [1], the IC50 is 0.0061 µM.
The same measure, in the same setting: under `O=C(O)Cc1cnc(C(=O)c2ccc(NS(=O)(=O)c3ccc(Cl)c(Cl)c3)cc2)c2ccccc12` stands 0.34 µM.
As to `O=C(O)Cc1cnc(C(=O)c2ccc(OCc3ccc(Cl)c(Cl)c3)cc2)c2ccccc12`, the IC50 was 0.18 µM in experiment [2] and 0.038 µM in experiment [1].
On to `O=C(O)Cc1cnc(C(=O)c2ccc(C(=O)Nc3ccc(Cl)c(Cl)c3)cc2)c2ccccc12`, for which the IC50 in experiment [1] came to 0.01 µM.
Same read-out and setting: the result for `O=C(O)Cc1cnc(C(=O)c2ccc(C(=O)NCCc3ccc(Cl)cc3)cc2)c2ccccc12` reads 0.0078 µM; that for `CC(C)(C(=O)O)c1cnc(C(=O)c2ccc(C(=O)NCCc3ccc(Cl)cc3)cc2)c2ccccc12`, 0.2 µM; that for `O=C(O)COc1cnc(C(=O)c2ccc(C(=O)NCCc3ccc(Cl)cc3)cc2)c2ccccc12`, 0.025 µM.

For the origin of these results see ChEMBL document CHEMBL2021917, “Isoquinoline derivatives as potent CRTH2 receptor antagonists: synthesis and SAR” (Bioorg Med Chem Lett, 2012).
